Measured values as given in ChEMBL document CHEMBL1154674, “Synthesis and evaluation of three 18F-labeled aminophenylbenzothiazoles as amyloid imaging agents” (J Med Chem, 2009).
Values belong to the compound of their own block, whether it stands above or below them.

Columns and labels:
Assay type in all cases: ADME, organism-based, Macaca mulatta
[1] = Drug level in normal rhesus monkey pons assessed as standard uptake value at 81.2 MBq, iv after 32.5 mins by microPET; settings: in vivo
[2] = Drug level in normal rhesus monkey parietal cortex assessed as standard uptake value at 81.2 MBq, iv after 12 mins by microPET; settings: in vivo, 0.2 h
[3] = Drug level in normal rhesus monkey parietal cortex assessed as standard uptake value at 81.2 MBq, iv after 42.5 mins by microPET; settings: in vivo
[4] = Drug level in normal rhesus monkey parietal cortex assessed as standard uptake value at 81.2 MBq, iv after 175 mins by microPET; settings: in vivo
[5] = Drug level in normal rhesus monkey white matter assessed as standard uptake value at 81.2 MBq, iv after 42.5 mins by microPET; settings: in vivo
[6] = Drug level in normal rhesus monkey white matter assessed as standard uptake value at 81.2 MBq, iv after 85 mins by microPET; settings: in vivo
[7] = Drug level in normal rhesus monkey thalamus assessed as standard uptake value at 81.2 MBq, iv after 95 mins by microPET; settings: in vivo
[8] = Drug level in normal rhesus monkey cerebellum assessed as standard uptake value at 81.2 MBq, iv after 17.5 mins by microPET; settings: in vivo
Procedure, shortened: (§1)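 One normal rhesus monkey, each tracer given iv via the vena saphena (81.2, 96.3 or 109.4 MBq), with 1 day between tracer injections. Dynamic brain μPET over 180 min used frames of 5 × 60 s, 5 × 120 s, 9 × 300 s and 12 × 600 s. Images were reconstructed by filtered back projection with a RAMP filter. Regional time-activity curves were expressed as SUV.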

[9] = Drug level in normal rhesus monkey cerebellum assessed as standard uptake value at 81.2 MBq, iv after 115 mins by microPET; settings: in vivo; procedure, shortened: as §1
[10] = Drug level in normal rhesus monkey cerebellum assessed as standard uptake value at 81.2 MBq, iv after 0.5 mins by microPET; settings: in vivo; procedure, shortened: as §1
[11] = Drug level in normal rhesus monkey white matter assessed as standard uptake value at 96.3 MBq, iv after 27.5 mins by microPET; settings: in vivo
[12] = Drug level in normal rhesus monkey thalamus assessed as standard uptake value at 96.3 MBq, iv after 27.5 mins by microPET; settings: in vivo
[13] = Drug level in normal rhesus monkey thalamus assessed as standard uptake value at 96.3 MBq, iv after 32.5 mins by microPET; settings: in vivo
[14] = Drug level in normal rhesus monkey thalamus assessed as standard uptake value at 96.3 MBq, iv after 135 mins by microPET; settings: in vivo, 2.25 h
[15] = Drug level in normal rhesus monkey pons assessed as standard uptake value at 96.3 MBq, iv after 17.5 mins by microPET; settings: in vivo
[16] = Drug level in normal rhesus monkey pons assessed as standard uptake value at 96.3 MBq, iv after 57.5 mins by microPET; settings: in vivo
[17] = Drug level in normal rhesus monkey frontal cortex assessed as standard uptake value at 96.3 MBq, iv after 2.5 mins by microPET; settings: in vivo
[18] = Drug level in normal rhesus monkey thalamus assessed as standard uptake value at 109.4 MBq, iv after 129 mins by microPET; settings: in vivo, 2.15 h
[19] = Drug level in normal rhesus monkey pons assessed as standard uptake value at 109.4 MBq, iv after 37.5 mins by microPET; settings: in vivo, 0.625 h
[20] = Drug level in normal rhesus monkey parietal cortex assessed as standard uptake value at 109.4 MBq, iv after 0.625 mins by microPET; settings: in vivo, 38 s
[21] = Drug level in normal rhesus monkey cerebellum assessed as standard uptake value at 109.4 MBq, iv after 32.5 mins by microPET; settings: in vivo
Procedure, shortened: (§2)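 One normal rhesus monkey received each tracer via the vena saphena, with 1 day between injections. Dynamic μPET ran 180 min for 18F tracers (5×60 s, 5×120 s, 9×300 s, 12×600 s) and 90 min for the 11C tracer (5×60 s, 5×120 s, 9×300 s, 3×600 s). Filtered back-projection reconstruction (RAMP filter) was used. Time-activity curves were drawn to give regional SUV.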

[22] = Drug level in normal rhesus monkey thalamus assessed as standard uptake value at 109.4 MBq, iv after 93 mins by microPET; settings: in vivo, 1.55 h
[23] = Drug level in normal rhesus monkey cerebellum assessed as standard uptake value at 109.4 MBq, iv after 47.5 mins by microPET; settings: in vivo; procedure, shortened: as §2
[24] = Drug level in normal rhesus monkey cerebellum assessed as standard uptake value at 109.4 MBq, iv after 93 mins by microPET; settings: in vivo, 1.55 h
[25] = Drug level in normal rhesus monkey frontal cortex assessed as standard uptake value at 109.4 MBq, iv after 9.5 mins by microPET; settings: in vivo
[26] = Drug level in normal rhesus monkey thalamus assessed as standard uptake value at 109.4 MBq, iv after 37.5 mins by microPET; settings: in vivo, 0.625 h
[27] = Drug level in normal rhesus monkey thalamus assessed as standard uptake value at 109.4 MBq, iv after 42.5 mins by microPET; settings: in vivo
[28] = Drug level in normal rhesus monkey thalamus assessed as standard uptake value at 109.4 MBq, iv after 81 mins by microPET; settings: in vivo, 1.35 h
[29] = Drug level in normal rhesus monkey white matter assessed as standard uptake value at 109.4 MBq, iv after 1.5 mins by microPET; settings: in vivo, 0.025 h
[30] = Drug level in normal rhesus monkey white matter assessed as standard uptake value at 109.4 MBq, iv after 12.5 mins by microPET; settings: in vivo
[31] = Drug level in normal rhesus monkey white matter assessed as standard uptake value at 109.4 MBq, iv after 47.5 mins by microPET; settings: in vivo
[32] = Drug level in normal rhesus monkey cerebellum assessed as standard uptake value at 152.9 MBq, iv after 1.5 mins by microPET; settings: in vivo, 0.025 h; procedure, shortened: as §2
[33] = Drug level in normal rhesus monkey white matter assessed as standard uptake value at 152.9 MBq, iv after 8 mins by microPET; settings: in vivo
[34] = Drug level in normal rhesus monkey white matter assessed as standard uptake value at 152.9 MBq, iv after 42.5 mins by microPET; settings: in vivo
[35] = Drug level in normal rhesus monkey cerebellum assessed as standard uptake value at 152.9 MBq, iv after 0.5 mins by microPET; settings: in vivo; procedure, shortened: as §2
[36] = Drug level in normal rhesus monkey pons assessed as standard uptake value at 152.9 MBq, iv after 37.5 mins by microPET; settings: in vivo, 0.625 h
[37] = Drug level in normal rhesus monkey parietal cortex assessed as standard uptake value at 152.9 MBq, iv after 57.5 mins by microPET; settings: in vivo
[38] = Drug level in normal rhesus monkey parietal cortex assessed as standard uptake value at 152.9 MBq, iv after 65 mins by microPET; settings: in vivo

SUV [1]: 5.714
SUV [2]: 4.756
SUV [3]: 3.863
SUV [4]: 2.528
SUV [5]: 3.757
SUV [6]: 3.871
SUV [7]: 5.301
SUV [8]: 2.753
SUV [9]: 1.715
SUV [10]: 0.735
Compound: CNc1ccc2nc(-c3ccc([18F])cc3)sc2c1

SUV [11]: 1.39
SUV [12]: 2.31
SUV [13]: 2.33
SUV [14]: 1.97
SUV [15]: 1.51
SUV [16]: 1.95
SUV [17]: 1.8
Compound: CN(C)c1ccc2nc(-c3ccc([18F])cc3)sc2c1

SUV [18]: 4.43
SUV [19]: 4.73
SUV [20]: 1.52
SUV [21]: 4.03
SUV [22]: 5.05
SUV [23]: 3.54
SUV [24]: 2.52
SUV [25]: 5.43
SUV [26]: 5.66
SUV [27]: 5.55
SUV [28]: 5.18
SUV [29]: 1.98
SUV [30]: 3.01
SUV [31]: 3.53
Compound: Nc1ccc2nc(-c3ccc([18F])cc3)sc2c1

SUV [32]: 0.677
SUV [33]: 1.421
SUV [34]: 1.04
SUV [35]: 0.053
SUV [36]: 1.229
SUV [37]: 0.742
SUV [38]: 0.69
Compound: [11CH3]Nc1ccc(-c2nc3ccc(O)cc3s2)cc1 [PITTSBURGH COMPOUND B]
